Screening data deposited in PubChem BioAssay by several laboratories.
Most compounds without a hit are left out; they make up all but 9.6% or so of the library.
HCT116 bCat-KO: beta-catenin-lacking colon tumor cell growth suppression; hit rate 1.5% among 140,000; viability, % at 10 µM; AID 818; HCT116 beta-catenin knockout viability, CellTiter-Glo, 60 h; hits give low values;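 active = viability at or under a set limit, the compound median less 4 SD, cut at about 6% in these data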;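 note: 0% = Hyamine 1622 control at 20 µM and 100% = untreated cell control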
PMI act satM6P: activators of human phosphomannose isomerase at near-saturating mannose 6-phosphate. P34949. coupled PMI enzyme assay, resazurin fluorescence, 20 min; hits give high values; 1 = untreated enzyme, 0 = substrate-free blank. activation factor at 20 µM. hit rate 0.34% among 190,000. AID 1216;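 active = activation factor of 2 or more at 20 µM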
Target sequence (P34949 whole entry, looked up): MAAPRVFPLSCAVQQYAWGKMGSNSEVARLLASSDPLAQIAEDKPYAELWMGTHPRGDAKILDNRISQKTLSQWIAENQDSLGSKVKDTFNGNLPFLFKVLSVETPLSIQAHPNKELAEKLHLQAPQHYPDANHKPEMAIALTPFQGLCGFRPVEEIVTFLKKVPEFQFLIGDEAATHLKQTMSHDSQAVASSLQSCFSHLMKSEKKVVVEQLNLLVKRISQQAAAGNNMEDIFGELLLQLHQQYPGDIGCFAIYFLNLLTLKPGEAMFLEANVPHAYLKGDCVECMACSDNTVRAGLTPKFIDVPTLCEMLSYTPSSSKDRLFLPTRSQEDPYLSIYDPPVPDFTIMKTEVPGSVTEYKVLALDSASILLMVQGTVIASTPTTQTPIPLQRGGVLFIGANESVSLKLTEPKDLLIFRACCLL
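Technique: Diaphorase-driven resazurin-to-resorufin fluorescence, excitation 544, emission 590 nm | Assay system: Human PMI in coupled enzyme assay | Times: Enzyme reaction with compound 20 min at room temperature | Medium: HEPES-buffered pH 7.4 with magnesium and detergent | Reagent: Mannose-6-phosphate 1.0 mM (near-saturating) plus 0.22 mM NADP+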
HCT116 PTEN-null: growth suppressors of cells with PTEN tumor suppressor deletion; viability, % at 10 µM; hit rate 1.2% among 140,000; HCT116 PTEN-null viability, CellTiter-Glo, 60 h; hits give low values;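 active = viability at or below a set limit, 4 SD under the median of all tested compounds, cut at about 3.7% in these data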;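 note: PTEN knockout HCT116 line with beta catenin targeted HCT116 as companion control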
L major viab: Leishmania major promastigote growth inhibition. Leishmania major promastigotes, resazurin fluorescence viability. inhibition, % at 10 µM. hit rate 9% among 200,000. AID 1063; in the data active = inhibition above about 50%;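 note: promastigotes grown with compound for 44 hours at 28 °C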
PMI activator: phosphomannose isomerase (human) activation; purified human PMI, coupled resazurin fluorescence, 20 min; hits give high values; 1 = vehicle control, 0 substrate-free wells; activation factor at 20 µM; AID 1214; hit rate 0.005% among 190,000;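 active = activation factor of 2 or more at 20 µM, relative to plate controls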
An asterisk follows results filed as active; nt = no result given.

SMILES	HCT116 bCat-KO	PMI act satM6P	HCT116 PTEN-null	L major viab	PMI activator
C=CCn1c(SCc2csc(-c3ccc(Cl)cc3)n2)nnc1-c1ccccc1OC	39	1	56	70*	0.9
Cc1cccc(-n2c(C)cc(/C=C3\C(=N)N4N=C(CC(C)C)SC4=NC3=O)c2C)c1	101	1	98	59*	1.2
COc1ccc2c(C)nc(Nc3nc(C)cc(=O)[nH]3)nc2c1	nt	nt	nt	100*	nt
COc1cccc(CN(C)c2nc(-c3cccs3)nc3ccccc23)c1	61	0.9	56	92*	0.8
O=C1CC(=C2c3ccccc3-c3ccccc32)C(=O)N1CCCCN1CCN(c2ccccc2)CC1	60	2.1*	65	99*	1.5
COc1ccc(C(=O)Nc2ccc(S(=O)(=O)N3CCc4ccccc43)cc2)cc1	11	nt	14	54*	nt
CC1CC(C)CN(C(=O)c2ccc3c(c2NCCO)C(=O)c2ccccc2C3=O)C1 (stereo not drawn)	80	1.1	87	99*	1
Cc1c(Cl)cccc1NC(CC(=O)c1ccccc1)C(=O)O (stereo not drawn)	81	1.1	73	67*	1.1
CCCCCCC1(C)NC(=S)N(c2ccccc2)N1 (stereo not drawn)	nt	3*	nt	51*	1.9
CCOC(=O)N1CCC(Nc2c(Nc3cccc(CC)c3)c(=O)c2=O)CC1	30	1.1	33	1	1
CCCOc1ccccc1C1CC(=O)Nc2cc3c(cc21)OCCO3 (stereo not drawn)	17	0.9	17	98*	0.9
Cc1c(C(=O)OC(C)CCN(C)C)oc2ccccc12 (stereo not drawn)	90	1	96	85*	1
CC(C)CC(NC(=O)c1ccc(Cl)cc1)C(=O)O (stereo not drawn)	101	1	109	84*	1.1
NS(=O)(=O)c1ccc(CCNC(=O)COC(=O)CN2C(=O)C3CCCCC3C2=O)cc1 (stereo not drawn)	nt	1.1	nt	5	1.1
Cc1ccc(NC(=O)c2cccc3c2-c2ccccc2C3=O)cc1C	64	1	51	2	0.9
CN(c1ccccc1)S(=O)(=O)c1cccc(NC(=O)Cn2cnc3ccccc3c2=O)c1	69	0.9	71	98*	0.8
COc1cccc(/C=N/NC(=O)c2ccccc2N(Cc2ccccc2)S(=O)(=O)c2ccccc2)c1OC	81	1	72	91*	0.9
O=C(Nc1ccc(Cl)c(Cl)c1)N(Cc1cccnc1)Cc1ccco1	71	0.9	65	100*	0.9
O=C(COc1ncnc2ccccc12)Nc1cccc([N+](=O)[O-])c1	nt	1.1	nt	0	1.1
Cc1nn(Cc2c(F)c(F)c(F)c(F)c2F)c(C)c1NC(=O)c1ccc(COc2ccc(Cl)cc2Cl)o1	4.7*	0.9	14	27	0.9
Cc1noc(NS(=O)(=O)c2ccc(NC(=O)CSc3nnc4c(n3)[nH]c3ccccc34)cc2)c1C	102	0.9	94	57*	0.9
O=C(O)/C=C\C(=O)NC1CCCCC1	91	1	99	-7	1.1
COc1cc2c(cc1NS(=O)(=O)N1CCCCC1)oc1ccccc12	74	0.8	71	96*	0.7
CC(=O)NCCNC(=O)c1ccc(-n2c(C)ccc2C)cc1	nt	0.9	nt	2	1.1
Cc1cc(=O)oc2cc(OCC(=O)N3CCOCC3)ccc12	98	1.6	92	-3	1.4
SMILES	HCT116 bCat-KO	PMI act satM6P	HCT116 PTEN-null	L major viab	PMI activator
CCc1cccc(CC)c1NC(=O)COC(=O)c1cccc(S(=O)(=O)N2CCc3ccccc3C2)c1	72	0.9	69	-6	0.9
Cc1csc(=Nc2c(C)n(C)n(-c3ccccc3)c2=O)n1Cc1ccccc1	91	0.9	89	-5	0.9
COC(=O)c1ccccc1NC(=O)NCc1c(C)nn(C)c1C	nt	1	nt	0	0.9
O=c1c2sc3ccccc3c2[nH]c(=S)n1CCN1CCOCC1	nt	0.9	nt	-2	0.8
COc1ccc(CCNC(=O)CSc2ccc(-c3ccccc3)nn2)cc1	87	1.1	94	-1	1
Cn1cnnc1SC(C(=O)Nc1cc(Cl)cc(Cl)c1)c1ccccc1 (stereo not drawn)	88	0.7	87	-6	0.8
O=c1[nH]c2ccccc2nc1C(Cl)c1ccccc1 (stereo not drawn)	93	2.1*	104	-1	1.6
NC(=O)c1ccsc1NC(=O)c1ccc(S(=O)(=O)N2CCCc3ccccc32)cc1	13	0.8	6	99*	0.8
O=C(c1ccc(CNS(=O)(=O)c2ccccc2)cc1)N1CCN(Cc2ccccc2)CC1	54	1	53	72*	1
COc1ccc(C(c2c(C)[nH]n(C(N)=S)c2=O)C(C#N)C#N)cc1 (stereo not drawn)	84	1.7	75	94*	1.4
O=C(N/N=C/c1ccc([N+](=O)[O-])o1)C1CC1	nt	0.7	nt	100*	1.1
Cc1ccc(CN=c2c([N+](=O)[O-])nn(-c3cccc(C)c3)n2O)cc1	nt	1	nt	20	1.1
Fc1ccc(COc2ccccc2CNCc2ccncc2)cc1	89	1.2	85	98*	1.2
CN(CC(=O)Nc1ccc(C#N)cc1)Cc1ccc(Cl)cc1	79	1	68	-3	0.9
O=C(Nc1ccc2c(c1)CCC2)c1ccc(F)cc1	80	0.9	79	-1	1
CCOC(=O)c1c(C)n(-c2ccccc2)c2ccc(O)c(CN(C)C)c12	nt	0.9	nt	94*	0.9
Cn1ccs/c1=N\C(=O)Nc1cccc(Cl)c1	nt	1	nt	40	1
[N-]=[N+]=NC1C[C@H](n2ccc(=O)[nH]c2=O)O[C@@H]1CO (stereo partly drawn)	1.1*	1	1.0*	-2	0.9
CC[N+](C)(C)c1cccc(O)c1	95	1.1	93	-6	1.1
CCOC(=O)c1ccc(Nc2ncnc3ccc(C)cc23)cc1	90	1	89	15	1
